The values below come from ChEMBL document CHEMBL1122629, “Potent and selective antagonists of the antidiuretic responses to arginine-vasopressin based on modifications of [1-(beta-mercapto-beta,beta-pentamethylenepropionic acid),2-D-isoleucine,4- valine]arginine-vasopressin at position 4” (J Med Chem, 1984).

*1 amine or outer side, *2 acyl side, *3 side chain or, on linkers, in order; H or OH if unused. Where a SMILES comes first, the peptide text is derived from it. Bridges are numbered along the chain shown (N, C = ends). [ ]: non-standard residue; d: D form. X1 = O=C(CC1(S[*:2])CCCCC1)[*:1]; Orn = NCCC[C@H](N)C(=O)O

Assay [1] is filed under the species Rattus norvegicus. Put plainly: Anti-oxytocic activity on isolated rat uterus in absence of Mg2+. pA2 value is negative logarithm of effective dose (ED). Type of assay: functional. The settings on record: read-out: pA2 (converted). In short, it runs like this:
(§1)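 Isolated rat uterus, with USP posterior pituitary reference standard as agonist. Antagonism expressed as pA2.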

The species entered for assay [2] is Rattus norvegicus. Put plainly: Anti-oxytocic activity on isolated rat uterus in presence of 0.5 mM of Mg2+. pA2 value is negative logarithm of effective dose (ED). Type of assay: functional. The settings on record: read-out: pA2 (converted). In short, it runs like this: as §1
Assay [3] has as its system Rattus norvegicus. Put plainly: Evaluated in vivo for logarithm effective dose (ED). In kind it is functional, organism-based.
The species named for assay [4] is Rattus norvegicus. Put plainly: Antidiuretic activity in rats and pA2 value is negative logarithm of effective dose (ED). In kind it is functional, organism-based. The settings on record: Urine, read-out: pA2 (converted). In short, it runs like this: (§2)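 Antidiuretic assay in rats under ethanol anaesthesia against the USP posterior pituitary reference standard. Standard given 20 min after antagonist, or 10 min for analogues lacking agonism. Each peptide given at a high and a low dose. ED is the dose (nmol/kg) that cuts the response to 2x units of agonist to the response to 1x unit given before antagonist. […] Means ± SE, n assays.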

In assay [5] the test system is Rattus norvegicus. Put plainly: In vivo antidiuretic activity in rat measured as dose that reduced the response seen with 2x units of agonist to equal the response seen with 1x unit of agonist administered before antagonist. In kind it is functional, Urine. In short, it runs like this: as §2
Assay [6] relates to Rattus norvegicus. Put plainly: In vivo anti-vasopressor activity in phenoxybenzamine-treated rats under urethane anesthesia is measured as effective dose. In kind it is functional. In short, it runs like this: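 Intravenous vasopressor assay in phenoxybenzamine-treated rats under urethane anaesthesia, agonist USP posterior pituitary reference standard. ED is the dose (nmol/kg) that reduces the response to 2x units of agonist to that of 1x unit given before antagonist. […] Means ± SE, number of assays given.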

A short description of assay [7]: Ratio of anti-vasopressor ED50 to antiantidiuretic ED50. Type of assay: functional, Urine. In short, it runs like this:
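Ratio of antivasopressor ED to antiantidiuretic ED. Each ED is the dose (nmol/kg) that lowers the response to 2x units of agonist to that of 1x unit before antagonist. Measured in rats: vasopressor assay in phenoxybenzamine-treated, urethane-anaesthetised animals; antidiuretic assay under ethanol anaesthesia.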

The species named for assay [8] is Rattus norvegicus. Put plainly: Anti-oxytocic activity in rat uterus and effective dose (ED) was reported. Type of assay: functional. In short, it runs like this:
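Rat uterus in situ, with synthetic oxytocin as agonist. ED is the dose (nmol/kg) that lowers the response to 2x units of agonist to that of 1x unit given before antagonist.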

As for `CC[C@@H](C)[C@H]1NC(=O)CC2(CCCCC2)SSC[C@@H](C(=O)N2CCC[C@H]2C(=O)N[C@@H](CCCN=C(N)N)C(=O)NCC(N)=O)NC(=O)[C@H](CC(N)=O)NC(=O)[C@H](CCCN)NC(=O)[C@H](Cc2ccccc2)NC1=O` [listing 1 of 2 here], the Kb in the assay filed under Rattus norvegicus [1] is 26.9 nM; in the assay listed under Rattus norvegicus [2], 195 nM; in the assay listed under Rattus norvegicus [4], 347 nM. In the assay on Rattus norvegicus [3], the in vivo pA2 effective dose (as concentration) is 174 nM.
With `CC[C@@H](C)[C@H]1NC(=O)CC2(CCCCC2)SSC[C@@H](C(=O)N2CCC[C@H]2C(=O)N[C@@H](CCCN=C(N)N)C(=O)NCC(N)=O)NC(=O)[C@H](CC(N)=O)NC(=O)[C@H](CCCN)NC(=O)[C@H](Cc2ccccc2)NC1=O` [listing 2 of 2 here], the results for the ED in the assay with Rattus norvegicus [5] and in the assay with Rattus norvegicus [6] were 49 nmol/kg and 11.9 nmol/kg, respectively. Besides, in assay [7], the Ratio came out at 0.24.
For the compound `NC(=O)CNC(=O)[C@H](CCCN=C(N)N)NC(=O)[C@@H]1CCCN1C(=O)[C@@H]1CSSC2(CCCCC2)CC(=O)N[C@H](Cc2ccccc2)C(=O)N[C@@H](Cc2ccccc2)C(=O)N[C@@H](CO)C(=O)N[C@@H](CC(N)=O)C(=O)N1`, the ED with Rattus norvegicus [5] turned out to be 3.9 nmol/kg; in the assay filed under Rattus norvegicus [8] it was 13 nmol/kg; in the assay with Rattus norvegicus [6] it was 1.6 nmol/kg. The Ratio in assay [7] turned out to be 0.41.
Turning to `CC[C@@H](C)[C@H]1NC(=O)CC2(CCCCC2)SSC[C@@H](C(=O)N2CCC[C@H]2C(=O)N[C@@H](CCCN=C(N)N)C(=O)NCC(N)=O)NC(=O)[C@H](CC(N)=O)NC(=O)[C@H](C)NC(=O)[C@H](Cc2ccccc2)NC1=O`, the ED was 1.7 nmol/kg in the assay on Rattus norvegicus [5], 57 nmol/kg in the assay listed under Rattus norvegicus [8] and 66 nmol/kg in the assay on Rattus norvegicus [6]. Further, the Ratio in assay [7] amounted to 39.
Regarding `CC[C@@H](C)[C@H]1NC(=O)CC2(CCCCC2)SSC[C@@H](C(=O)N2CCC[C@H]2C(=O)N[C@@H](CCCN=C(N)N)C(=O)NCC(N)=O)NC(=O)[C@H](CC(N)=O)NC(=O)[C@H](CC(N)=O)NC(=O)[C@H](Cc2ccccc2)NC1=O` [listing 1 of 2 here], the figures for the Kb in the assay listed under Rattus norvegicus [1], in the assay listed under Rattus norvegicus [2] and in the assay filed under Rattus norvegicus [4] were 11.7 nM, 39.8 nM and 309 nM, respectively. In the assay on Rattus norvegicus [3], this compound had an in vivo pA2 effective dose (as concentration) of 55 nM.
With `CC[C@@H](C)[C@H]1NC(=O)CC2(CCCCC2)SSC[C@@H](C(=O)N2CCC[C@H]2C(=O)N[C@@H](CCCN=C(N)N)C(=O)NCC(N)=O)NC(=O)[C@H](CC(N)=O)NC(=O)[C@H](CC(N)=O)NC(=O)[C@H](Cc2ccccc2)NC1=O` [listing 2 of 2 here], the ED in the assay with Rattus norvegicus [5] turned out to be 25 nmol/kg; in the assay on Rattus norvegicus [6], 3.9 nmol/kg. For the same compound, the Ratio in assay [7] came out at 0.16.
With `CC[C@@H](C)[C@H]1NC(=O)CC2(CCCCC2)SSC[C@@H](C(=O)N2CCC[C@H]2C(=O)N[C@@H](CCCN=C(N)N)C(=O)NCC(N)=O)NC(=O)[C@H](CC(N)=O)NC(=O)[C@H]([C@@H](C)O)NC(=O)[C@H](Cc2ccccc2)NC1=O`, the ED in the assay with Rattus norvegicus [5] was found to be 0.88 nmol/kg; in the assay filed under Rattus norvegicus [8], 9.5 nmol/kg; with Rattus norvegicus [6], 10.5 nmol/kg. Moreover, in assay [7], the Ratio is listed as 12.
For `CC[C@@H](C)[C@H]1NC(=O)CC2(CCCCC2)SSC[C@@H](C(=O)N2CCC[C@H]2C(=O)N[C@@H](CCCN=C(N)N)C(=O)NCC(N)=O)NC(=O)[C@H](CC(N)=O)NC(=O)[C@H](C(C)C)NC(=O)[C@H](Cc2ccccc2)NC1=O`, in assay [7], the Ratio is given as 12.
With `CC[C@@H](C)[C@H]1NC(=O)CC2(CCCCC2)SSC[C@@H](C(=O)N2CCC[C@H]2C(=O)N[C@@H](CCCN=C(N)N)C(=O)NCC(N)=O)NC(=O)[C@H](CC(N)=O)NC(=O)[C@H](Cc2ccccc2)NC(=O)[C@H](Cc2ccccc2)NC1=O`, the values for the Kb in the assay filed under Rattus norvegicus [1] and in the assay listed under Rattus norvegicus [2] were 74.1 nM and 120 nM, respectively.
On to `CC[C@@H](C)[C@H]1NC(=O)CC2(CCCCC2)SSC[C@@H](C(=O)N2CCC[C@H]2C(=O)N[C@@H](CCCN=C(N)N)C(=O)NCC(N)=O)NC(=O)[C@H](CC(N)=O)NC(=O)[C@H](CC2CCCCC2)NC(=O)[C@H](Cc2ccccc2)NC1=O` [listing 1 of 2 here], for which the values for the Kb in the assay listed under Rattus norvegicus [1], in the assay filed under Rattus norvegicus [2] and in the assay listed under Rattus norvegicus [4] were 36.3 nM, 81.3 nM and 229 nM, respectively. In the assay with Rattus norvegicus [3], this compound showed an in vivo pA2 effective dose (as concentration) of 275 nM.
For the compound `CC[C@@H](C)[C@H]1NC(=O)CC2(CCCCC2)SSC[C@@H](C(=O)N2CCC[C@H]2C(=O)N[C@@H](CCCN=C(N)N)C(=O)NCC(N)=O)NC(=O)[C@H](CC(N)=O)NC(=O)[C@H](CC2CCCCC2)NC(=O)[C@H](Cc2ccccc2)NC1=O` [listing 2 of 2 here], the ED is recorded as 15.6 nmol/kg in the assay on Rattus norvegicus [5] and 19.1 nmol/kg with Rattus norvegicus [6]. Moreover, the Ratio in assay [7] is on record as 1.2.
Take `CC[C@@H](C)[C@H]1NC(=O)CC2(CCCCC2)SSC[C@@H](C(=O)N2CCC[C@H]2C(=O)N[C@@H](CCCN=C(N)N)C(=O)NCC(N)=O)NC(=O)[C@H](CC(N)=O)NC(=O)[C@H](CO)NC(=O)[C@H](Cc2ccccc2)NC1=O` [listing 1 of 2 here]: the Kb in the assay filed under Rattus norvegicus [1] was 52.5 nM; in the assay listed under Rattus norvegicus [2] it was 151 nM; in the assay filed under Rattus norvegicus [4], 55 nM. Besides, the in vivo pA2 effective dose (as concentration) with Rattus norvegicus [3] was 617 nM.
As for `CC[C@@H](C)[C@H]1NC(=O)CC2(CCCCC2)SSC[C@@H](C(=O)N2CCC[C@H]2C(=O)N[C@@H](CCCN=C(N)N)C(=O)NCC(N)=O)NC(=O)[C@H](CC(N)=O)NC(=O)[C@H](CO)NC(=O)[C@H](Cc2ccccc2)NC1=O` [listing 2 of 2 here], the figures for the ED in the assay on Rattus norvegicus [5] and in the assay with Rattus norvegicus [6] were 4.6 nmol/kg and 45 nmol/kg, respectively. Also, the Ratio in assay [7] is recorded as 10.
`CC[C@@H](C)[C@H]1NC(=O)CC2(CCCCC2)SSC[C@@H](C(=O)N2CCC[C@H]2C(=O)N[C@@H](CCCN=C(N)N)C(=O)NCC(N)=O)NC(=O)[C@H](CC(N)=O)NC(=O)[C@H](CCCCN)NC(=O)[C@H](Cc2ccccc2)NC1=O` [listing 1 of 2 here]: the results for the Kb in the assay filed under Rattus norvegicus [1], in the assay listed under Rattus norvegicus [2] and in the assay filed under Rattus norvegicus [4] were 79.4 nM, 251 nM and 174 nM, respectively.
As to `CC[C@@H](C)[C@H]1NC(=O)CC2(CCCCC2)SSC[C@@H](C(=O)N2CCC[C@H]2C(=O)N[C@@H](CCCN=C(N)N)C(=O)NCC(N)=O)NC(=O)[C@H](CC(N)=O)NC(=O)[C@H](CCCCN)NC(=O)[C@H](Cc2ccccc2)NC1=O` [listing 2 of 2 here], the ED in the assay with Rattus norvegicus [5] is 11.9 nmol/kg.
As to `CC[C@@H](C)[C@H]1NC(=O)CC2(CCCCC2)SSC[C@@H](C(=O)N2CCC[C@H]2C(=O)N[C@@H](CCCN=C(N)N)C(=O)NCC(N)=O)NC(=O)[C@H](CC(N)=O)NC(=O)[C@H](CC(C)C)NC(=O)[C@H](Cc2ccccc2)NC1=O` [listing 1 of 2 here], the Kb was 14.5 nM in the assay listed under Rattus norvegicus [1], 26.9 nM in the assay listed under Rattus norvegicus [2] and 158 nM in the assay listed under Rattus norvegicus [4]. The compound also showed an in vivo pA2 effective dose (as concentration) with Rattus norvegicus [3] of 178 nM.
For the compound `CC[C@@H](C)[C@H]1NC(=O)CC2(CCCCC2)SSC[C@@H](C(=O)N2CCC[C@H]2C(=O)N[C@@H](CCCN=C(N)N)C(=O)NCC(N)=O)NC(=O)[C@H](CC(N)=O)NC(=O)[C@H](CC(C)C)NC(=O)[C@H](Cc2ccccc2)NC1=O` [listing 2 of 2 here], the ED with Rattus norvegicus [5] amounted to 11 nmol/kg; with Rattus norvegicus [6] it was 12.4 nmol/kg. Besides, the Ratio in assay [7] came out at 1.1.
Turning to `NCCC[C@@H]1NC(=O)[C@H](Cc2ccccc2)NC(=O)[C@@H](Cc2ccccc2)NC(=O)CC2(CCCCC2)SSC[C@@H](C(=O)N2CCC[C@H]2C(=O)N[C@@H](CCCN=C(N)N)C(=O)NCC(N)=O)NC(=O)[C@H](CC(N)=O)NC1=O` ([dF]F[Orn]NCPRG-NH2; linker N-5 via X1) [listing 1 of 2 here], the Kb is 18.6 nM in the assay listed under Rattus norvegicus [1], 20 nM in the assay listed under Rattus norvegicus [2] and 316 nM in the assay listed under Rattus norvegicus [4]. The compound further had an in vivo pA2 effective dose (as concentration) in the assay with Rattus norvegicus [3] of 26.9 nM.
Take `NCCC[C@@H]1NC(=O)[C@H](Cc2ccccc2)NC(=O)[C@@H](Cc2ccccc2)NC(=O)CC2(CCCCC2)SSC[C@@H](C(=O)N2CCC[C@H]2C(=O)N[C@@H](CCCN=C(N)N)C(=O)NCC(N)=O)NC(=O)[C@H](CC(N)=O)NC1=O` ([dF]F[Orn]NCPRG-NH2; linker N-5 via X1) [listing 2 of 2 here]: the ED in the assay with Rattus norvegicus [5] amounted to 21.3 nmol/kg; in the assay with Rattus norvegicus [6], 1.9 nmol/kg. In assay [7], the Ratio is listed as 0.09.
